# Assay results as given in ChEMBL document CHEMBL1137350, “Discovery of a new class of macrocyclic antagonists to the human motilin receptor” (J Med Chem, 2006).
# pIC50, pKi: −log10 of the molar value.
# How the values were obtained:
# Motilin receptor [1] = molecular target: T1, Motilin receptor (Homo sapiens, UniProt O43193); assay: Displacement of [125I]motilin from human MOTR
# In short: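 Competition binding on isolated membranes expressing human motilin receptor, with radioiodinated porcine motilin ([125I]-motilin) as tracer. 11-point concentration curves gave Ki, with a top test concentration of 10 µM. Compounds came from 10 mM DMSO stocks stored at -60 °C.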
# Motilin receptor [2] = molecular target: T1, Motilin receptor; assay: Activity at human MOTR expressed in CHO cells assessed as inhibition of motilin-induced calcium release; format: functional, cell-based
# In short: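 Whole CHO cells expressing cloned human motilin receptor; intracellular Ca2+ release evoked by motilin read out by aequorin luminescence. Compounds were tested in antagonist mode and also checked for agonist activity at concentrations up to 10 µM. Compound stocks were 10 mM in DMSO, stored at -60 °C.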
# Motilin receptor [3] = molecular target: T1, Motilin receptor; assay: Activity at human MOTR expressed in CHO cells assessed as inhibition of motilin-induced calcium release upto 10 uM; format: functional, cell-based; details: filed as antagonist
# In short: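 Aequorin luminescence assay on whole CHO cells expressing cloned human motilin receptor, measuring inhibition of motilin-induced Ca2+ release. Agonist activity was also checked at concentrations up to 10 µM. Compounds were TFA salts held as 10 mM DMSO stocks at -60 °C.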
# Oryctolagus cuniculus = species on record: Oryctolagus cuniculus; assay: Antagonist activity against rabbit duodenum; details: read-out: pA2 (converted)
# T1 sequence (O43193 whole entry): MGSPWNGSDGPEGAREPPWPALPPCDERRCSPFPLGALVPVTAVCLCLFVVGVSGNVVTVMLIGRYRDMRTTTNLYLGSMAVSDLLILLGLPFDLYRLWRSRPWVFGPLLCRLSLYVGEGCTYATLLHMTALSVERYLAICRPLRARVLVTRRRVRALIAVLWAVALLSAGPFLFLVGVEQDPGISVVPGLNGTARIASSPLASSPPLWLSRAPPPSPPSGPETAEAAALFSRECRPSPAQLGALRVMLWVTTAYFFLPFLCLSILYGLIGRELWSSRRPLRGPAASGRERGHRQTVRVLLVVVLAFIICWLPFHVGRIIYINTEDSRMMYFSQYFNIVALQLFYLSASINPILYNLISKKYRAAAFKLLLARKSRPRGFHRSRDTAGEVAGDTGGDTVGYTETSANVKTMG
Compound,pKi (Motilin receptor [1]),pIC50 (Motilin receptor [2]),Activity (Motilin receptor [3]),Kb (Oryctolagus cuniculus) [nM]
CCC[C@@H]1NC(=O)[C@@H](C(C)C)NC(=O)[C@@H](Cc2ccc(O)cc2)NCCOc2ccccc2/C=C/CNC1=O,6.86,7.13,Antagonist,–
CCC[C@@H]1NC(=O)[C@@H](C(C)C)NC(=O)[C@@H](Cc2ccc(O)cc2)NCCOc2ccccc2CCNC1=O,6.01,–,Antagonist,–
CCC[C@@H]1NC(=O)[C@@H](C(C)C)NC(=O)[C@@H](CCc2ccccc2)NCCOc2ccccc2CCCNC1=O,5.83,–,Antagonist,–
CCC[C@@H]1NC(=O)[C@@H](C(C)C)NC(=O)[C@H](Cc2ccc(O)cc2)NCCOc2ccccc2/C=C/CNC1=O,< 5.00,–,Antagonist,–
CCC[C@@H]1NC(=O)[C@@H](C(C)C)NC(=O)[C@@H](CC2CCCCC2)NCCOc2ccccc2CCCNC1=O,5.49,–,Antagonist,–
CC(C)[C@H]1NC(=O)[C@@H](Cc2ccc(O)cc2)NCCOc2ccccc2/C=C/CNC(=O)[C@H](C)NC1=O,5.86,–,Antagonist,–
CCC[C@@H]1NC(=O)[C@@H](C(C)C)NC(=O)[C@@H](C)NCCOc2ccccc2/C=C/CNC1=O,< 5.00,–,Antagonist,–
CCC[C@@H]1NC(=O)[C@@H](C(C)C)NC(=O)[C@@H](Cc2csc3ccccc23)NCCOc2ccccc2CCCNC1=O,7.96,–,Antagonist,–
CCC[C@@H]1NC(=O)[C@@H](C(C)C)NC(=O)[C@@H](Cc2ccc(O)cc2)NCCCc2ccccc2CCCNC1=O,< 5.00,–,Antagonist,–
CCC[C@@H]1OC(=O)[C@@H](C(C)C)NC(=O)[C@@H](Cc2ccc(O)cc2)NCCOc2ccccc2CCCNC1=O,5.73,–,Antagonist,–
CCC[C@@H]1NC(=O)[C@@H](C)NC(=O)[C@@H](Cc2ccc(O)cc2)NCCOc2ccccc2/C=C/CNC1=O,6.71,–,Antagonist,–
CCC[C@H](NC(=O)[C@H](NC(=O)[C@@H](Cc1ccc(O)cc1)NCCOc1ccccc1/C=C/CNC(C)=O)C(C)C)C(N)=O,< 5.00,–,Antagonist,–
CCC[C@@H]1NC(=O)[C@@H](C(C)C)OC(=O)[C@@H](Cc2ccc(O)cc2)NCCOc2ccccc2CCCNC1=O,6.72,–,Antagonist,–
CCC[C@@H]1NC(=O)[C@@H](C(C)C)NC(=O)[C@@H](Cc2ccc(O)cc2)NCCc2ccccc2CCCCNC1=O,5.22,–,Antagonist,–
CC(C)[C@H]1NC(=O)[C@@H](Cc2ccc(O)cc2)NCCOc2ccccc2/C=C/CNC(=O)[C@H](CO)NC1=O,6.19,–,Antagonist,–
CCC[C@@H]1NC(=O)[C@H](C(C)C)NC(=O)[C@@H](Cc2ccc(O)cc2)NCCOc2ccccc2/C=C/CNC1=O,< 5.00,–,Antagonist,–
CCC[C@@H]1NC(=O)[C@@H](C(C)C)NC(=O)[C@@H](Cc2ccc(O)cc2)NCCCc2ccccc2/C=C\CCNC1=O,5.14,–,Antagonist,–
CCC[C@@H]1NC(=O)[C@@H](C(C)C)NC(=O)[C@@H](Cc2c[nH]c3ccccc23)NCCOc2ccccc2CCCNC1=O,6.59,–,Antagonist,–
CCC[C@@H]1NC(=O)[C@@H](C(C)C)NC(=O)[C@@H](Cc2ccc(O)cc2)NCCOc2ccccc2CCCNC1=O,7.26,–,Antagonist,–

# More lines, main results first:
pKi (Motilin receptor [1]),pIC50 (Motilin receptor [2]),Activity (Motilin receptor [3]),Compound,Kb (Oryctolagus cuniculus) [nM]
< 5.00,–,Antagonist,CCC[C@@H]1NC(=O)[C@@H](C(C)C)NC(=O)[C@@H](Cc2ccc(O)cc2)NCc2ccccc2CCCCNC1=O,–
8.10,7.64,Antagonist,CCC[C@@H]1NC(=O)[C@@H](C(C)C)NC(=O)[C@@H](Cc2ccc(OC)cc2)NCCOc2ccccc2CCCNC1=O,100
7.10,–,Antagonist,CCC[C@@H]1NC(=O)[C@@H](C(C)C)NC(=O)[C@@H](Cc2ccc3ccccc3c2)NCCOc2ccccc2CCCNC1=O,–
5.01,–,Antagonist,CCC[C@@H]1NC(=O)[C@@H](C(C)C)NC(=O)[C@@H](Cc2ccc(O)cc2)NCCc2ccccc2/C=C/CNC1=O,–
7.24,–,Antagonist,CCC[C@@H]1NC(=O)[C@@H](C(C)C)NC(=O)[C@@H](Cc2ccccc2)NCCOc2ccccc2CCCNC1=O,–
5.62,–,Antagonist,CCC[C@@H]1NC(=O)[C@@H](C(C)C)NNC(=O)[C@@H](Cc2ccc(O)cc2)NCCOc2ccccc2CCCNC1=O,–
< 5.00,–,Antagonist,CCC[C@@H]1NC(=O)[C@@H](C(C)C)NC(=O)[C@@H](Cc2ccc(O)cc2)NCCc2ccccc2/C=C\CCNC1=O,–
6.47,–,Antagonist,CCC[C@H]1NC(=O)[C@@H](C(C)C)NC(=O)[C@@H](Cc2ccc(O)cc2)NCCOc2ccccc2/C=C/CNC1=O,–
7.21,–,Antagonist,CC(C)C[C@@H]1NC(=O)[C@@H](C(C)C)NC(=O)[C@@H](Cc2ccc(O)cc2)NCCOc2ccccc2/C=C/CNC1=O,–
5.22,–,Antagonist,CCC[C@@H]1NC(=O)[C@@H](C(C)C)NC(=O)[C@@H](Cc2ccc(O)cc2)NCCCCc2ccccc2CCNC1=O,–
6.15,–,Antagonist,CCC[C@@H]1NC(=O)[C@@H](C(C)C)NC(=O)[C@@H](Cc2ccc(O)cc2)NC/C=C/CCNC1=O,–
5.49,–,Antagonist,CCC[C@@H]1NC(=O)[C@@H](C(C)C)NC[C@@H](Cc2ccc(O)cc2)NCCOc2ccccc2CCCNC1=O,–
5.31,–,Antagonist,CCC[C@@H]1NC(=O)[C@@H](CCC(=O)O)NC(=O)[C@@H](Cc2ccc(O)cc2)NCCOc2ccccc2/C=C/CNC1=O,–
5.19,–,Antagonist,CCC[C@@H]1NC(=O)[C@@H](C(C)C)NC(=O)[C@@H](Cc2ccc(O)cc2)N(C(C)=O)CCOc2ccccc2CCCNC1=O,–
